Source: PubChem (several laboratories)
The list is not random: actives were taken first. Their share in the collection is about 3.8%.
CHO parental Ca: signal in parental CHO cells, OX1R antagonist counter-screen. inhibition, % at 5.6 µM. parental CHO-K1, ATP-induced calcium, Fluo-8 fluorescence. actives 0.63% (n = 330,000);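 active = inhibition above that plate's mean sample inhibition plus 3 SD, cut at about 26% in these data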;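 note: 0% = ATP-challenged DMSO wells and 100% = DMSO wells without ATP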
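Assay system – parental CHO cells · Reagent – ATP stimulus · Detection – intracellular calcium via Fluo-8 no-wash fluorescent dye · Evaluation – percent inhibition of ATP-evoked calcium rise, normalized to controls · Controls – ATP wells versus no-ATP DMSO wells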
GPR7 antag: blocks human GPR7 receptor signaling. P48145. GPR7-expressing cells, fluorescence antagonist assay. inhibition, % at 4.4 µM. actives 1.1% (n = 290,000); in the data active = inhibition above about 16%, passing the limit was not always enough;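 note: cells stimulated with the agonist NPW; 0% = agonist with vehicle and 100% = vehicle without agonist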
Target sequence (P48145 whole entry, looked up): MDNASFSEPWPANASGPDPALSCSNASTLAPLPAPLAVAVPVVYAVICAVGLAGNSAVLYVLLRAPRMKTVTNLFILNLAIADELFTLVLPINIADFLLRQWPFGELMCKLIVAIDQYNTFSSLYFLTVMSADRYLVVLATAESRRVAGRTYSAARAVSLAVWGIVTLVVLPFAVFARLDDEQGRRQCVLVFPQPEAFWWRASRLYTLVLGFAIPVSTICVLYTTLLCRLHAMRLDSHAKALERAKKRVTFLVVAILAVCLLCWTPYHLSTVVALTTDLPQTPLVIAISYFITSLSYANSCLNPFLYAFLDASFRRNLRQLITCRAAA
OX1R antag-1: blocks the human orexin 1 receptor; AID 434989; actives 0.43% (n = 330,000); CHO/OX1R cells, Fluo-8 calcium fluorescence, orexin A; inhibition, % at 5 µM;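 active = inhibition above its plate's threshold, mean inhibition of all tested compounds on the plate plus 3 SD, cut at about 37% in these data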;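 note: 0% = orexin A challenge wells and 100% = SB-334867-A antagonist wells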
MPTP block: permeability transition pore inhibition; isolated mouse mitochondria, Ca2+ swelling absorbance, 30 min; inhibition, % at 10 µM; actives 1.4% (n = 360,000); AID 602449;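 active = inhibition of 50% or more, scaled per plate between neutral and stimulator controls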;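 note: 0% = DMSO wells given calcium and 100% = 1 mM EGTA wells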
OX1R antag-2: blocks the human orexin 1 receptor | inhibition, % at 6.6 µM | AID 485270 | actives 1.8% (n = 330,000) | O43613 | OX1R-expressing cells, FRET antagonist read-out; in the data active = inhibition mostly above about 38%, no sharp cut-off; inactive = mostly below about 40%;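 note: 0% = agonist challenge alone and 100% = reference antagonist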
MPTP counter: mitochondrial membrane potential, counter-screen; shares compounds with MPTP block; isolated mitochondria, Rhodamine 123 fluorescence; inhibition, % at 10 µM; actives 78% (n = 5,000); AID 624504; in the data active = inhibition above about 22%;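 note: 0% = DMSO vehicle and 100% = positive control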
MPTP swell DR: dose response confirmation of mitochondrial permeability transition pore inhibitors; actives 58% (n = 780); isolated mitochondria swelling, absorbance; shares compounds with MPTP block; AID 651561; IC50, µM; in the data active = IC50 below about 20 µM
MPTP cs DR: counter-screen for mitochondrial permeability transition pore inhibitors, dose response; isolated mitochondria counterscreen, fluorescence read-out; shares compounds with MPTP block; actives 49% (n = 780); IC50, µM; in the data active = IC50 below about 80 µM
* hit, by the source's call; i = inactive; . = no result shown.

SMILES	CHO parental Ca	GPR7 antag	OX1R antag-1	MPTP block	OX1R antag-2	MPTP counter	others
CCC(=O)N/N=C/c1ccc(-c2ccc([N+](=O)[O-])cc2)o1	1	-4	-7	0	42	.
COc1ccccc1CNc1ncnc2sccc12	41*	2	-4	52*	47*	76*
N#C/C(=C\c1ccc(O)c([N+](=O)[O-])c1)c1nc2ccccc2s1	.	20*	.	91*	.	64*
CC1(c2ccccc2Cl)NC(=O)N(CC(=O)c2ccc3c(c2)OCO3)C1=O (configuration not stated)	-3	.	-24	0	11	.
O=S(=O)(Nc1nc2ccccc2nc1N1CCN(c2ccccc2F)CC1)c1ccc(Cl)cc1	-5	-2	-10	79*	10	88*
COc1ccc(NC(=O)C2Cc3c(-c4ccc5c(c4)OCO5)ccnc3O2)cc1OC (configuration not stated)	.	.	.	96*	.	89*
CC(CCc1ccccc1)NS(=O)(=O)c1ccccc1Cl (configuration not stated)	-18	5	-16	0	21	.
COc1cc(OC)c(OC)cc1CN1CCN(Cc2ccco2)CC1	7	-5	4	0	7	.
Cc1cc(NC(=O)c2ccccc2Cl)ccc1NC(=O)c1ccccc1Cl	2	-17	-10	4	6	.
CCOC(=O)C1CCN(c2ccc([N+](=O)[O-])cc2)CC1	-2	17	-12	1	32	.
Cc1nc2sccn2c1-c1csc(NCc2ccccc2)n1	-17	-6	22	58*	22	67*
CC(C)CC(=O)NC(=S)Nc1ccc(N2CCN(C(=O)c3cccs3)CC2)cc1	24	14	36	93*	21	64*
COc1cc(CCN=Cc2cc(Cl)cc(Cl)c2O)c([N+](=O)[O-])cc1OC	.	.	.	-1	.	.
C/C(Sc1nnc(Cc2ccccc2)o1)=C(\O)c1ccccc1	.	.	.	-2	.	.
CC(C)=CCC/C(C)=C/Cc1c(O)ccc(C(=O)/C=C/c2ccc(O)cc2)c1O	-9	-15	-15	2	24	.
C/C(=N/NC(=O)CNC(=O)c1ccccn1)c1ccc([N+](=O)[O-])cc1	-18	-19	-28	-1	28	.
O=C(CCS(=O)(=O)c1ccccc1)Nc1ccc(S(=O)(=O)Nc2nccs2)cc1	1	.	8	0	5	.
CCOC(=O)[C@@H]1[C@H]2COc3ccccc3[C@@H]2N2C(=O)N(c3cccc(Cl)c3)C(=O)[C@@]12C	-4	8	-5	88*	19	100*
N=C1S/C(=C\c2cccc3ccccc23)C(=O)N1c1ccc(F)cc1	-9	-8	-3	94*	21	20*
CC(C)NC(=O)C1(C)CCN1C(=O)Cc1ccc(-c2ccccc2)cc1 (configuration not stated)	.	.	.	0	.	.
CC(=O)N1CCCc2cc(S(=O)(=O)NCCC3=CCCCC3)ccc21	9	-7	-24	51*	23	23*
CC(C)CNC(=S)Nc1ccc(Oc2ccccc2)cc1	-10	4	-4	92*	12	98*
Oc1c(C=C2N=c3ccccc3=N2)sc(=S)n1C1CCCCC1	-1	-4	4	77*	-8	-7	MPTP swell DR=>100;MPTP cs DR=>80
O=C(NCCOc1ccc(Cl)cc1)C1CC(=O)N(c2ccc3c(c2)OCCO3)C1 (configuration not stated)	-3	.	-14	-3	5	.
CCCOc1nc2c(c(=O)n(C)c(=O)n2C)n1Cc1cccc2ccccc12	39*	-9	68*	70*	15	74*
SMILES	CHO parental Ca	GPR7 antag	OX1R antag-1	MPTP block	OX1R antag-2	MPTP counter	others
CC(NC(=S)NC1CCC(C(C)(C)C)CC1)c1ccccc1 (configuration not stated)	.	-10	.	55*	.	87*
Cc1ccccc1NC(=O)Nc1cccs1	10	0	10	4	8	.
CC12CCC(O)CC1=CCC1C2CCC2(C)C(c3ccn[nH]3)CCC12 (configuration not stated)	.	.	.	57*	.	88*
Cc1ccc(Cl)cc1NC(=O)CC(O)(C(F)(F)F)C(F)(F)F	5	5	24	95*	34	93*
N#CC(c1nc2ccccc2nc1OCCO)S(=O)(=O)c1ccccc1 (configuration not stated)	-1	-19	-6	10	14	.
CCOCCn1c2ccccc2c2nc3ccccc3nc21	-18	-10	-6	0	35	.
CC(C)(O)CNC(=O)Nc1ccc(Cl)c(Cl)c1	9	-9	0	15	3	.
COc1ccc(CN2CCN(CCCCOc3ccc(Cl)cc3)CC2)c(OC)c1OC	-19	-8	-27	66*	6	29*
CC(=O)Nc1ccccc1OCC(=O)c1cc(C)n(Cc2cccs2)c1C	48*	25*	55*	100*	45	94*
COc1ccccc1C1CCN(c2cc(O)ccc2[N+](=O)[O-])CC1	-7	11	-2	86*	45	78*
Cc1cc(N2CCN(C)CC2)ccc1NC(=O)c1ccc(-c2ccc(Cl)cc2)o1	-15	.	-21	54*	2	-18
COc1cc(/C=C2\CCc3c2nc2ccccc2c3C(=O)O)cc(OC)c1OC	-11	-5	-26	2	7	.
CCSc1nnc(NC(=O)CSc2nc(CC)nc3c2c(=O)n(C)c(=O)n3C)s1	-4	-12	-16	66*	6	19	MPTP swell DR=i;MPTP cs DR=>80
Cc1ccc2c(c1)N(CCC(=O)NC1CCCCC1)C(=O)CO2	-1	-2	-7	-4	14	.
Cc1ccccc1Nc1nc(N)nc(CSc2nc3ccccc3c(=O)n2C)n1	-16	0	-28	57*	2	22*
CN1C(=CC=C2C=C(I)C(=O)C(I)=C2)C(C)(C)c2ccccc21	.	-2	.	67*	.	-34
O=C(Nc1cc(F)ccc1F)N1CCN(c2ccnc3cc(Cl)ccc23)CC1	-3	-11	19	59*	27	36*
CC(=O)c1ccc(OCc2ccc(C(=O)c3ccccc3)cc2)cc1	49*	14	22	94*	43	94*
CCc1noc(C)c1C(=O)N1CCN(c2ccc([N+](=O)[O-])cc2)CC1	.	.	.	-2	.	.
CCCCn1c(N)c(N(Cc2ccccc2OC)C(=O)COc2ccc(F)cc2Cl)c(=O)[nH]c1=O	-14	-5	0	0	12	.
